Source: ChEMBL document CHEMBL1155524, “Bis-azaaromatic quaternary ammonium salts as ligands for the blood-brain barrier choline transporter” (Bioorg Med Chem Lett, 2010)

Test: Binding affinity to blood-brain barrier choline transporter in rat brain assessed as inhibition of [3H]choline uptake
Format: tissue-based
How it was run: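 In situ rat brain perfusion (Takasato method, Allen and Smith modification). Analog co-perfused at a single concentration, with brain uptake of [3H]-choline measured. Ki is the analog concentration inhibiting 50% of [3H]-choline uptake into brain, derived from the single-concentration inhibition. n = 4–6 animals. Ki values compared by ANOVA with Bonferroni multiple comparisons test.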

Row | SMILES | Ki [µM]
1 | c1ccc2c[n+](CCCCCCCCCCCC[n+]3ccc4ccccc4c3)ccc2c1 | 22
2 | c1ccc2c[n+](CCCCCCCCCC[n+]3ccc4ccccc4c3)ccc2c1 | 10
3 | Cc1ccc[n+](CCCCCCCCCCC[n+]2cccc(C)c2)c1 | 36
4 | Cc1cc[n+](CCC#Cc2ccc(C#CCC[n+]3ccc(C)cc3)cc2)cc1 | 8.5
5 | CCCCCCCC[n+]1cccc([C@@H]2CCCN2C)c1 | 49
6 | c1ccc2c[n+](CCCCCC[n+]3ccc4ccccc4c3)ccc2c1 | 29
7 | Cc1ccc[n+](CCCC#Cc2cccc(C#CCCC[n+]3cccc(C)c3)c2)c1 | 140
8 | Cc1ccc[n+](CCCC#Cc2ccccc2C#CCCC[n+]2cccc(C)c2)c1 | 319
9 | Cc1ccc[n+](CCC#Cc2ccc(C#CCC[n+]3cccc(C)c3)cc2)c1 | 15
10 | Cc1ccc[n+](CCCCCCCCC[n+]2cccc(C)c2)c1 | 30
11 | Cc1ccc[n+](CCCCCC[n+]2cccc(C)c2)c1 | 26
12 | Cc1ccc[n+](CCCCCCCCCCCC[n+]2cccc(C)c2)c1 | 36
13 | Cc1ccc[n+](CCCCCCCC[n+]2cccc(C)c2)c1 | 24
14 | Cc1ccc[n+](CCCCCCCCCC[n+]2cccc(C)c2)c1 | 22
15 | Cc1cc[n+](CCC#Cc2ccc(C#CCC[n+]3ccc(C)c(C)c3)cc2)cc1C | 8.4
16 | C(#Cc1ccc(C#CCC[n+]2ccc3c(c2)CCCC3)cc1)CC[n+]1ccc2c(c1)CCCC2 | 5.4
17 | Cc1cc(C)c[n+](CCC#Cc2ccc(C#CCC[n+]3cc(C)cc(C)c3)cc2)c1 | 7.4
18 | C[N+](C)(C)CCO [CHOLINE] | 41
